Data taken from PMC11588046 (Proceedings of the National Academy of Sciences of the …, 2024).
Residue numbers refer to the chain shown, from its start. Converted amounts (≈) assume the structure as drawn. Like-named read-outs stand apart in the source and are kept apart here.

How the values were obtained:
[1] = system: FOP fibroblasts (GM00513); test: pSMAD Western blot in primary FOP fibroblasts; type: cell-based, human; conditions: FOP cells; for BMP2-induced pSMAD1/5 activation: 5 ng/mL BMP2, inhibitor 1, 5 or 25 µM (LDN 1 µM); for activin A-induced phosphorylation of SMAD1/5: 200 ng/mL activin A, inhibitor 1, 5 or 25 µM (LDN 1 µM)
How it was run: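 Primary fibroblasts from a patient with FOP (GM00513) were pretreated for 30 min with test compound (1, 5 or 25 µM) or a reference inhibitor (1 µM). Cells then received vehicle (DMSO), 200 ng/mL activin A or 5 ng/mL BMP2 for 45 min, with inhibitor present. Lysates were Western blotted for pSMAD1/5, total SMAD1, total SMAD5 and GAPDH (loading control). For activin A, pSMAD2/3 was also blotted.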

WT fibroblasts (GM01652) = test: pSMAD1/5 Western blot in primary WT fibroblasts; type: cell-based, human; conditions: 5 ng/mL BMP2, inhibitor 1, 5 or 25 µM (LDN 1 µM)
WT ALK1 = WT ALK1 (Homo sapiens, UniProt P37023); test: NanoBRET TE intracellular kinase assay; type: cell-based; conditions: read-out: ALK1 IC50, HEK293 cells
WT ALK2 = biological target: T1, WT ALK2 (Homo sapiens, UniProt Q04771); type: cell-based; conditions: read-out: ALK2 IC50; NanoBRET, HEK293 cells
T1 sequence (Q04771 21-509): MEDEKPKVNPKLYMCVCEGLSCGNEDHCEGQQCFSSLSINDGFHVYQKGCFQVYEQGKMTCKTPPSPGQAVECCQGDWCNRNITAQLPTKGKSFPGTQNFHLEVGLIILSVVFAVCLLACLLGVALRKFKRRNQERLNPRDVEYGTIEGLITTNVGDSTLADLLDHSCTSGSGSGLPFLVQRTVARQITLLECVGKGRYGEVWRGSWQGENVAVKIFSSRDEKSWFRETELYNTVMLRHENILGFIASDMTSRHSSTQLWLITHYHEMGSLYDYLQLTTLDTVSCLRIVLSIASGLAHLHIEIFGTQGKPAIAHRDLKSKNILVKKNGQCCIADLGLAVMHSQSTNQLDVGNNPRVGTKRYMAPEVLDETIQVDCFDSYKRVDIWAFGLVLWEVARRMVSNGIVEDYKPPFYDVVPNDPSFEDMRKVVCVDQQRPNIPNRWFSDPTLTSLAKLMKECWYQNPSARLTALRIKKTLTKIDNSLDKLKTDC

Dynamic solubility assay = type: physicochemical
[2] = Metabolic stability in mouse liver microsomes; type: in vitro ADME
mutant ALK2 (R206H) = biological target: T2, mutant ALK2 (R206H) (Homo sapiens, UniProt Q04771, R206H); type: cell-based; conditions: read-out: ALK2 (R206H) IC50; NanoBRET, HEK293 cells
T2 sequence (Q04771 21-509 R206H): T1 sequence (Q04771 21-509) with R186H

[3] = Metabolic stability in human liver microsomes; type: in vitro ADME
293 T-BRE-Luc cells = test: BMP-induced luciferase activity in 293 T-BRE-Luc reporter cells; type: cell-based
How it was run: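 293T cells stably carrying a BMP-responsive element–luciferase reporter, about 20,000 per well, attached overnight. Pretreated 30 min with DMSO vehicle or test compound (0.04, 0.2, 1, 5, 25 μM) in phenol-red-free DMEM with 2 mM glutamine and 2% heat-inactivated FBS. Then stimulated 6 h with BMP2 (5 ng/mL), BMP6 (500 ng/mL) or BMP7 (500 ng/mL). BrightGLO luminescence normalized to ligand-only samples; dose-response curves fitted.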

WT ALK1, sequence (P37023 22-503): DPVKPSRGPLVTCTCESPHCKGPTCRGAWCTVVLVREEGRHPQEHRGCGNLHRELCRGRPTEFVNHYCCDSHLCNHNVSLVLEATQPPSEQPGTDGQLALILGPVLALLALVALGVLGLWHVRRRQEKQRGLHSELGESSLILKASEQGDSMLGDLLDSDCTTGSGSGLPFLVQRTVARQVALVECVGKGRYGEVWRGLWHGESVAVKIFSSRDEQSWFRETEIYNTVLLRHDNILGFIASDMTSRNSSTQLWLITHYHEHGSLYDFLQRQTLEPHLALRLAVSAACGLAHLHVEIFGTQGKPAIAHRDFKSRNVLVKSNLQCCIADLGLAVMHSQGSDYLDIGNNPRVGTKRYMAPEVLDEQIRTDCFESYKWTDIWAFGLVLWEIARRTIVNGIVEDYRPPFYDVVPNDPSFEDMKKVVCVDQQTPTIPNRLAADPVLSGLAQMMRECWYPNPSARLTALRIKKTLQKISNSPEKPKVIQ

Question: Which “BMP2-induced pSMAD1/5 activation” value [1] does the source give for c1ccc2c(-c3cnn4cc(-c5ccc(N6CCNCC6)cc5)cnc34)ccnc2c1 [LDN-193189, reference compound] here?
Answer: effectively suppressed pSMAD1/5 activation

Question: What about the “activin A-induced phosphorylation of SMAD1/5” value [1] of the same compound?
Answer: effectively suppressed pSMAD1/5 activation

Question: What about the “BMP2-induced pSMAD1/5 activation” value (WT fibroblasts (GM01652)) of the same compound?
Answer: effectively suppressed pSMAD1/5 activation

Question: With CNC(=O)[C@H]1C[C@H](n2c(-c3ccc(OC)c(OC)c3)nc3ccc(C(=O)NCCCN4CCN(c5cccc(C)c5C)CC4)cc32)C1 [CDD-2421] as the compound, how does the IC50 (WT ALK1) read?
Answer: > 30000 nM

Question: What about the IC50 (WT ALK2) of the same compound?
Answer: 1240 nM

Question: What about the Solubility (Dynamic solubility assay) of the same compound?
Answer: 44.8 µM (≈ 28.6 µg/mL)

Question: And the “MLM t1/2” value ([2]; U, extremely unstable)?
Answer: 3.7 min

Question: What about the IC50 (mutant ALK2 (R206H)) of the same compound?
Answer: 2400 nM

Question: What about the “HLM t1/2” value ([3]; U, extremely unstable) of the same compound?
Answer: 6.0 min

Question: For COc1cc(-c2nc3ccc(C(=O)NCCCN4CCN(c5ccccc5)CC4)cc3n2C2CCC2)cc(OC)c1OC [CDD-2315], which IC50 (WT ALK1) is on record?
Answer: > 30000 nM

Question: What about the IC50 (WT ALK2) of the same compound?
Answer: 570 nM

Question: And the “activin A-induced phosphorylation of SMAD1/5” value [1]?
Answer: significantly inhibit the activin A-induced phosphorylation of SMAD1/5 starting at the 1 µM concentration

Question: And the IC50 (293 T-BRE-Luc cells; read-out: IC50 of BMP2-induced luciferase activity, 5 ng/mL BMP2, 6 h)?
Answer: 1490 nM

Question: What about the IC50 (293 T-BRE-Luc cells; read-out: IC50 of BMP6-induced luciferase activity, 500 ng/mL BMP6, 6 h) of the same compound?
Answer: 1460 nM

Question: And the IC50 (293 T-BRE-Luc cells; read-out: IC50 of BMP7-induced luciferase activity, 500 ng/mL BMP7, 6 h)?
Answer: 980 nM

Question: What about the “BMP2-induced pSMAD1/5 activation” value (WT fibroblasts (GM01652)) of the same compound?
Answer: significantly reduced pSMAD1/5 at all the concentrations tested

Question: What about the Solubility (Dynamic solubility assay) of the same compound?
Answer: 63.5 µM (≈ 37.1 µg/mL)

Question: What about the “MLM t1/2” value ([2]; U, extremely unstable) of the same compound?
Answer: 6.3 min

Question: And the IC50 (mutant ALK2 (R206H))?
Answer: 1230 nM

Question: What about the “HLM t1/2” value ([3]; U, extremely unstable) of the same compound?
Answer: 7.8 min

Question: Which IC50 (WT ALK1) does the source give for CNC(=O)[C@H]1C[C@H](n2c(-c3cc(F)cc(OC)c3)nc3ccc(C(=O)NCCCN4CCN(c5ccccc5)CC4)cc32)C1 [CDD-2340] here?
Answer: > 30000 nM

Question: What about the IC50 (WT ALK2) of the same compound?
Answer: 5300 nM

Question: What about the “BMP2-induced pSMAD1/5 activation” value [1] of the same compound?
Answer: only the highest concentration (25 µM) was sufficient to significantly reduce pSMAD1/5 activation

Question: And the “activin A-induced phosphorylation of SMAD1/5” value [1]?
Answer: significantly inhibit the activin A-induced phosphorylation of SMAD1/5 starting at the 1 µM concentration

Question: And the “BMP2-induced pSMAD1/5 activation” value (WT fibroblasts (GM01652))?
Answer: potently reduced BMP2-induced pSMAD1/5 activation in the WT fibroblasts at 5 and 25 µM

Question: And the Solubility (Dynamic solubility assay)?
Answer: 121.8 µM (≈ 72.9 µg/mL)

Question: And the “MLM t1/2” value ([2]; U, extremely unstable)?
Answer: 7.1 min

Question: What about the IC50 (mutant ALK2 (R206H)) of the same compound?
Answer: 9250 nM

Question: What about the “HLM t1/2” value ([3]; U, extremely unstable) of the same compound?
Answer: 24.4 min

Question: What does the source list for COc1cc(-c2nc3ccc(C(=O)NCC4(O)CCN(Cc5ccccc5)CC4)cc3n2C2CCC2)cc(OC)c1OC [CDD-2795]?
Answer: IC50 (WT ALK1): 8550 nM; IC50 (WT ALK2): 390 nM; Solubility (Dynamic solubility assay): 141.5 µM (≈ 82.7 µg/mL); MLM t1/2 ([2]; U, extremely unstable): 2.9 min; IC50 (mutant ALK2 (R206H)): 460 nM; HLM t1/2 ([3]; U, extremely unstable): 17.0 min

Question: With CNC(=O)[C@H]1C[C@H](n2c(-c3cc(OC)c(OC)c(OC)c3)nc3ccc(C(=O)NCCCN(C)C)cc32)C1 [CDD-2281] as the compound, how does the IC50 (WT ALK1) read?
Answer: > 30000 nM

Question: And the IC50 (WT ALK2)?
Answer: > 30000 nM

Question: And the Solubility (Dynamic solubility assay)?
Answer: 199.6 µM (≈ 105 µg/mL)

Question: And the “MLM t1/2” value [2]?
Answer: 804 min

Question: What about the “MLM t1/2” value ([2]; U, extremely unstable) of the same compound?
Answer: 807 min

Question: And the IC50 (mutant ALK2 (R206H))?
Answer: > 30000 nM

Question: What about the “HLM t1/2” value [3] of the same compound?
Answer: 768 min

Question: What about the “HLM t1/2” value ([3]; U, extremely unstable) of the same compound?
Answer: 769 min
